The target of test [1] is T1, PKGIα (Bos taurus, UniProt P00516).
T1 sequence (P00516 1-671): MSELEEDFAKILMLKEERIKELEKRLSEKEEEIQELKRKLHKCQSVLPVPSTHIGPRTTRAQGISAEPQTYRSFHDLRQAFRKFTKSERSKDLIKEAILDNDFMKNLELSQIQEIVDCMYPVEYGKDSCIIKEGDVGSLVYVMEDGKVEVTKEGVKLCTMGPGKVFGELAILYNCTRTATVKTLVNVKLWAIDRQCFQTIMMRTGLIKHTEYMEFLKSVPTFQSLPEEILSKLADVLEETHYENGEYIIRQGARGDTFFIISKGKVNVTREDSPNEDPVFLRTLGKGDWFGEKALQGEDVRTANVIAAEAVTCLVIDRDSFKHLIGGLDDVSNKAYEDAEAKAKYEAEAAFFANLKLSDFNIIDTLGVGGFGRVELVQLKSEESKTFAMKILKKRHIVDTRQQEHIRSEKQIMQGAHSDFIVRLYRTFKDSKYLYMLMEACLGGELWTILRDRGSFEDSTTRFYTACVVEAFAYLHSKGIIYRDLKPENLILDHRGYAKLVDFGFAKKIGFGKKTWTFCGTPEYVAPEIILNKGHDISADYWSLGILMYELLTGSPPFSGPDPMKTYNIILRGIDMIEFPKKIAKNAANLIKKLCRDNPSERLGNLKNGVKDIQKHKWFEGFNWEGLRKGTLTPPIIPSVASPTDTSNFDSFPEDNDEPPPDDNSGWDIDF
In words: FI displacement assay. The format is binding, bovine.

For test [2], the target named is T2, PKGIα (Homo sapiens, UniProt Q13976).
T2 sequence (Q13976 1-671): T1 sequence (P00516 1-671) with K265T, N275S
In words: FA displacement assay. The test is classed as binding. The note with it: for log IC50, PKGIα, FA (displacement): displacement of ARC-1059 (2 nM) from PKGIα (4 nM), cGMP 1 μM, logarithm of IC50.

The test system of test [3] is vascular smooth muscle cells in intact cerebral arteries. Kind of test: Fluorescence imaging of vascular smooth muscle cells in intact arteries. The format is cell-based, rat. Summed up:
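Isolated intact rat cerebral arteries incubated at room temperature in Hepes buffer with the TAMRA-labelled test compound (100 nM, 1 μM or 10 μM) for 20, 40 or 60 min, then washed 3 times. Imaged by confocal scanning laser microscopy at 20× and 40×, with TAMRA excited at 568 nm (krypton–argon laser). Fluorescein-labelled reference peptide (2 μM) with TOTO-3 nuclear stain (488/647 nm excitation) used as reference.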

For test [4], the target named is T2, PKGIα. In words: FA direct binding assay. The note with it: addition of cGMP in the absence of Mg2+.
Test [5] concerns the target PKGIα. The note with it: reported in the literature; cited from earlier work.
In the next test the target is PKAc (Homo sapiens, UniProt P17612). The note with it: 100 μM ATP and 30 μM TAMRA-Kemptide substrate; logarithm of IC50; cited from earlier work.
Test [6] concerns the target T1, PKGIα. In words: Radioactive inhibition assay. The format is biochemical, bovine.

Substitutions are numbered along the chain they refer to. Marks after values point to notes of the source that are not given here. Starred links: 1 amine or outer side, 2 acyl side, 3 side chain; linkers in the order of their positions; H or OH if unused. Non-standard residues stand in square brackets, D forms with d. Residues, ends and D or L forms follow the SMILES beside them. *: point of attachment. X2 = CN(C)c1ccc2c(-c3ccc(C(=O)*)cc3C(=O)[O-])c3ccc(=[N+](C)C)cc-3oc2c1; Isoquinoline5sulfonyl = O=S(=O)(c1cccc2cnccc12)*; X1 = O=C(CCCCCNCCN[*:1])[*:2]

The values that follow come from article PMC3071016 (Biochimica et biophysica acta, 2010).

As a reminder, the IC50 is the concentration that gives 50% inhibition. The Ki is a dissociation constant, usually derived from enzyme kinetics or from competition with a known ligand. The Km is the substrate concentration at which the rate is half of its maximum.

Compound `CSCC[C@H](NC(=O)[C@H](C)NC(=O)[C@H](CC(C)C)NC(=O)[C@H](C)NC(=O)[C@H](CCCCN)NC(=O)[C@H](CCCCN)NC(=O)[C@H](CCCNC(=N)N)NC(=O)[C@H](CCCCN)NC(=O)[C@H](C)NC(=O)[C@H](CCC(N)=O)NC(=O)[C@@H](N)[C@@H](C)O)C(=O)N[C@@H](C)C(N)=O` [WW21] showed a concentration for half-maximal inhibition (IC50) at PKGIα [1] of 251000 nM.

With `Nc1ncnc2c1ncn2[C@@H]1O[C@H](COP(=O)(O)OP(=O)([O-])OP(=O)([O-])O)[C@@H](O)[C@H]1O.[Mg+2]` [MgATP], at PKGIα [2], the “log IC50, PKGIα, FA (displacement)” value is −2.35 (0.08).

For the compound `CN(C)c1ccc2c(-c3ccc(C(=O)NCCCC[C@@H](NC(=O)[C@@H](CCCNC(=N)N)NC(=O)[C@@H](CCCNC(=N)N)NC(=O)[C@@H](CCCNC(=N)N)NC(=O)[C@@H](CCCNC(=N)N)NC(=O)[C@@H](CCCNC(=N)N)NC(=O)[C@@H](CCCNC(=N)N)NC(=O)CCCCCNCCNS(=O)(=O)c4cccc5cnccc45)C(N)=O)cc3C(=O)[O-])c3ccc(=[N+](C)C)cc-3oc2c1` [ARC-1059, H9-Hex-(D-Arg)6-[D-Lys(TAMRA)]-NH2] (Isoquinoline5sulfonyl-[X1][dR][dR][dR][dR][dR][dR][dK](X2)-NH2), the “internalization in smooth muscle tissue, concentration dependence” value in test [3] (100 nM, 1 μM or 10 μM) is reported as “not well observable at concentrations lower than 1 μM”. For the same compound, the “incubation time after which internalization into tissue cells was observable” value in test [3] (10 μM, nucleus not yet stained) was 20 min. Moreover, the “internalization into vascular smooth muscle cells” value in test [3] (intact pial arteries from rat brain, incubation 20, 40 or 60 min at room temperature) is recorded as “internalized into vascular smooth muscle cells”. Also, the “increase of affinity towards PKGIα by addition of cGMP” value at PKGIα [4] was determined as 8 fold.

For the compound `NCCNS(=O)(=O)c1cccc2cnccc12` [H9], the Ki at PKGIα [5] was 870 nM. Further, the “log IC50, PKAc, Inhibition” value at PKAc was −5.43 ^b [36]. Moreover, the “log IC50, PKGIα, Inhibition” value at PKGIα [6] (100 μM ATP and 11 μM TQAKRKKSLAMA substrate, presence of cGMP, logarithm of IC50) was −6.85 (0.02). Also, on PKGIα [6] (read-out: inhibition IC50, 100 μM ATP, 11 μM substrate peptide, presence of cGMP), the IC50 came out at 141 nM.

Take `COC(=O)[C@@]1(OC)C[C@H]2O[C@]1(C)n1c3ccccc3c3c4c(c5c6ccccc6n2c5c31)C(=O)N(C)C4` [KT-5823]: the “displacement of ARC-1059 from its complex with PKGIα” value at PKGIα [2] (assay format not stated) is “failed to displace ARC-1059”.

For the compound `Nc1ncnc2c1ncn2[C@@H]1O[C@H](COP(=O)(O)OP(=O)(O)OP(=O)(O)O)[C@@H](O)[C@H]1O` [ATP], on PKGIα [6] (PKGIα-catalysed phosphorylation), the Km stood at 20 µM. Further, the “log IC50, PKGIα, FA (displacement)” value at PKGIα [2] was −2.02 (0.33).

Consider `O=S(=O)(NCCNCC=Cc1ccc(Br)cc1)c1cccc2cnccc12` [H89, N-[2-(p-bromocinnamylamino)ethyl]-5-isoquinoline-sulfonamide], for which the Ki at PKGIα [5] is 480 nM. The half-inhibitory concentration (IC50) on PKGIα [1] was 1100 nM; at PKGIα [2] it was 3020 nM.
